Assay outcomes deposited in PubChem BioAssay by several laboratories.
LMPTP block – blocks human LMPTP phosphatase. actives 0.22% (n = 360,000). P24666. inhibition, % at 20 µM. recombinant LMPTP-A, OMFP fluorogenic substrate, fluorescence intensity;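 active means compounds that cut the enzyme signal by at least half of the control window in the single-dose screen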;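 further: plate controls were DMSO wells with enzyme plus substrate for no effect and substrate without enzyme for full effect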
Target sequence (P24666 whole entry, looked up): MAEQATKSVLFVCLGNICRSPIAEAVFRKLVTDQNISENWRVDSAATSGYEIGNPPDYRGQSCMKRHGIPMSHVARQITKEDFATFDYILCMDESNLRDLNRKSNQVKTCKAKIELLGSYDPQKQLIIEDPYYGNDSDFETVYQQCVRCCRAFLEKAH
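Test system – LMPTP-A phosphatase enzyme · Quantity – 0.625 nM LMPTP-A final · Reagent – OMFP substrate, 400 µM final · Dosing – one test concentration per compound, 20 µM, with 3% DMSO overall · Timing – 50 min enzyme reaction at room temperature, protected from light · Detection – fluorescence intensity · Controls – substrate-only low control, DMSO enzyme-plus-substrate high control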
Scp1 inh – blocks human Scp-1 phosphatase activity; Q9GZU7; Recombinant Scp1, phosphopeptide, malachite green phosphate absorbance; inhibition, % at 20 µM; actives 0.88% (n = 340,000); AID 493091;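 active means inhibition above about 50% at 20 µM, limit read from the data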;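 further: plate controls were DMSO wells with enzyme for no effect and wells lacking enzyme for full effect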
Target sequence (Q9GZU7 76-261 limits assumed): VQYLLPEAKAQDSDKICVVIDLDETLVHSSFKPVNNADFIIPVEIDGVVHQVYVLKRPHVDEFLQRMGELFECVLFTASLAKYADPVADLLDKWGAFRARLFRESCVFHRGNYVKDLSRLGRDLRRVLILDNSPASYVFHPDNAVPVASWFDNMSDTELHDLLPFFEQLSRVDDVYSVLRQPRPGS
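Test system – truncated SCP-1 phosphatase (76-261aa) · Reagent – Phosphorylated 17-residue peptide substrate · Incubation – 45 min room-temperature reaction, 5 min colour, 30 min stabiliser · Detection – colorimetric phosphate reagent with accelerator and stabiliser, absorbance at 630 nm · Measure – % inhibition at 20 µM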
STEP block – inhibitors of human striatal-enriched phosphatase STEP. P54829. recombinant STEP, OMFP fluorogenic substrate, fluorescence. inhibition, % at 20 µM. actives 0.25% (n = 360,000). AID 588621;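 active means inhibition at 20 µM, scaled per plate between control wells, above about 37%, limit read from the data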;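 further: 0% = DMSO with enzyme and substrate and 100% = substrate only without enzyme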
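System: STEP (striatal-enriched tyrosine phosphatase) enzyme, cell-free; medium: Bis-Tris pH 6.0 buffer with DTT, detergent; dosing: 20 µM, 1% DMSO; times: reaction 20 min, ambient temperature; detection: fluorescence, 480/540 nm; read-out basis: normalized % inhibition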
Casp6 inh – caspase-6 (human) enzyme inhibition; purified caspase-6, Z-VEID-R110 cleavage fluorescence; AID 686996; actives 0.53% (n = 350,000); inhibition, % at 12.5 µM; P55212;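 active means mean inhibition across replicates at least about 35%, with every replicate also reaching that limit, limit read from the data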;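 further: 0% = median of neutral control wells and 100% = no fluorescence left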
SUMO1-SIM PPI – SUMO1-SIM interaction modulation | P63165 | SUMO1 binding to a labelled peptide, TR-FRET, 1 h | inhibition, % at 20 µM | actives 0.33% (n = 360,000) | AID 602429; in the data active means inhibition above about 37%
Target sequence (P63165 whole entry, looked up): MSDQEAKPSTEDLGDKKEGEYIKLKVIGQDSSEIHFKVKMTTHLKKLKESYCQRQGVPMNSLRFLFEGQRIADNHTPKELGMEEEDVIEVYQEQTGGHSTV
DNMT1 inh – blocks human DNA methyltransferase DNMT1 | P26358 | DNMT1 molecular beacon, Hinp1I cleavage, fluorescence | inhibition (reported as % activation of signal), % at 10 µM | actives 0.83% (n = 360,000) | AID 588458; in the data active means inhibition above about 50%
Scp-1 conf – Scp-1 (human) inhibition, single-dose confirmed; shares compounds with Scp1 inh; recombinant SCP-1 catalytic domain, phosphate release, malachite green absorbance; inhibition, % at 20 µM; actives 61% (n = 2,500); AID 540281;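 further: plate controls were DMSO with enzyme for no effect and buffer wells lacking enzyme for full effect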
MG interference – interferes with malachite green readout, flagging false Scp-1 hits; 2,500 tested, under 10 active; AID 540313; apparent inhibition (interference), % at 20 µM; shares compounds with Scp1 inh; Colorimetric interference counterscreen, malachite green absorbance 630 nm;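 further: compounds added after enzyme reaction finished so only phosphate colour detection is probed; plate controls were DMSO wells with completed Scp-1 reaction for no effect and substrate wells lacking enzyme for full effect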
Scp-1 Tm shift – Scp-1 (human) binding by thermal shift; AID 540329; shares compounds with Scp1 inh; thermal shift relative to vanadate control, % at 40 µM; Recombinant SCP1, Sypro Orange thermal shift Tm; actives 25% (n = 1,500);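 active means substances whose mean melting-temperature shift, as a percentage of the reference inhibitor's shift, reaches about 5.3%, limit read from the data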;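 further: 0% = Tm of DMSO wells and 100% = Tm with sodium orthovanadate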
The depositor's hits bear a star. An excerpt weighted towards active compounds, which were near 1.7% of everything screened.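 How the source made its calls, unless noted: active means inhibition of at least 30% at 20 µM; inactive means the rest.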

For CC(C)NC(=O)N(C)C[C@@H]1OCCCC[C@H](C)Oc2ccc(NC(=O)Nc3ccc4c(c3)OCO4)cc2C(=O)N([C@@H](C)CO)C[C@H]1C the results were Casp6 inh -1.
For COc1ccc(C2Nc3ccccc3C(=O)N2O)cc1OC (stereo not given) the results were LMPTP block -3, Scp1 inh 13, STEP block 0, SUMO1-SIM PPI 0 and DNMT1 inh -1.
Screening CC(C)(C)N1C(=O)c2ccc(C(=O)O)cc2C1=O returned LMPTP block -2, Scp1 inh -15, STEP block 0, SUMO1-SIM PPI -3 and DNMT1 inh 0.
C[C@@H]1CN([C@H](C)CO)C(=O)c2cc(NC(=O)c3ccncc3)ccc2O[C@@H]1CN(C)C(=O)Nc1ccccc1 was read as LMPTP block -2, Scp1 inh 94*, STEP block -1, Casp6 inh -3, SUMO1-SIM PPI -4, DNMT1 inh 6, Scp-1 conf 61*, MG interference -14 and Scp-1 Tm shift -10.
CCOc1ccc2nc(N3C(=O)CNC3=S)sc2c1 was read as LMPTP block -1, Scp1 inh -11, STEP block -2, Casp6 inh -1, SUMO1-SIM PPI 3 and DNMT1 inh 3.
COc1ccc(S(=O)(=O)NCCN2CCOCC2)c(C)c1C was read as LMPTP block -3, Scp1 inh 81*, STEP block 1, Casp6 inh -1, SUMO1-SIM PPI 4, DNMT1 inh 0, Scp-1 conf -13 and MG interference -12.
O=C(CSc1nc(NS(=O)(=O)c2ccccc2)cc(=O)[nH]1)Nc1cccc(C(F)(F)F)c1 was read as LMPTP block -2, Scp1 inh -8, STEP block -1, Casp6 inh 1, SUMO1-SIM PPI 0 and DNMT1 inh -3.
`O=C(Nc1nnc(-c2ccc(Cl)s2)o1)C1CC1` gave LMPTP block 0, Scp1 inh 57*, STEP block 0, Casp6 inh 2, SUMO1-SIM PPI -2, DNMT1 inh -1, Scp-1 conf -27 and MG interference -14.
O=C(CCN1C(=O)S/C(=C\c2ccc(Cl)cc2)C1=O)Nc1ccc(C(=O)O)cc1 was read as LMPTP block 12, Scp1 inh 80*, STEP block 8, Casp6 inh -3, SUMO1-SIM PPI -23, DNMT1 inh 1, Scp-1 conf 72*, MG interference -13 and Scp-1 Tm shift -4.
Cc1c(Cl)cccc1NC(=O)CSc1sc2c(O)cc(=O)[nH]c2c1C#N was read as LMPTP block 4, Scp1 inh 1, STEP block 6, Casp6 inh 33, SUMO1-SIM PPI -4 and DNMT1 inh 1.
For OCCN(CC(O)Cn1ccc2ccccc21)CC(O)Cn1ccc2ccccc21 (stereo not given) the results were LMPTP block -1, Scp1 inh -7, STEP block -7, SUMO1-SIM PPI -8 and DNMT1 inh -28.
Screening Cc1ccc(CNC(=O)c2cc(=O)c3cc(C)ccc3o2)cc1 returned LMPTP block 29, Scp1 inh 61*, STEP block 24, Casp6 inh -2, SUMO1-SIM PPI 12, DNMT1 inh 2, Scp-1 conf 20 and MG interference -15.
